Data taken from ChEMBL document CHEMBL1240487, “Discovery of a potent, selective, and orally bioavailable pyridinyl-pyrimidine phthalazine aurora kinase inhibitor” (J Med Chem, 2010).
In brackets after ≈: the same amount, converted by molar mass. Blank lines part the entries; values can stand above or below the molecule they belong to. Activity calls are given as the source filed them. No cut-off for these calls is given here.

Tests used:
[1] = molecular target: Tyrosine-protein kinase ABL1 (Homo sapiens, UniProt P00519); test: Inhibition of Abl by HTRF assay
In short: (§1)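 Enzyme inhibition was run with ATP at its Km for each kinase. Values are averages of at least two determinations.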

Angiopoietin-1 receptor = Angiopoietin-1 receptor (Homo sapiens, UniProt Q02763); test: Inhibition of Tie-2 by HTRF assay; in short: as §1
[2] = molecular target: T1, Aurora kinase A/Targeting protein for Xklp2 (Homo sapiens, UniProt O14965); test: Inhibition of Aurora A/TPX2 (1-43) by HTRF assay; assay type: protein-complex assay; in short: as §1
T1 sequence (O14965 whole entry): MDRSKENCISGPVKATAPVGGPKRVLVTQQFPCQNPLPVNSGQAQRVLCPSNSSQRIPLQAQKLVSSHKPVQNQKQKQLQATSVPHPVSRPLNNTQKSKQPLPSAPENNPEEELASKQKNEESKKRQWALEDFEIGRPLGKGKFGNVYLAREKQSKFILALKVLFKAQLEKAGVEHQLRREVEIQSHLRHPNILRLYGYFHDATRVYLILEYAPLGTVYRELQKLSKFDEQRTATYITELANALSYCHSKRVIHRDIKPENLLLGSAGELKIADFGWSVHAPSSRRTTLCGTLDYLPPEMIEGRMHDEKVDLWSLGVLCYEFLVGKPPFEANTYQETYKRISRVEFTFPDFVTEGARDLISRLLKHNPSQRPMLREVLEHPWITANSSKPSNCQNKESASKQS
T1 sequence (Q9ULW0 whole entry): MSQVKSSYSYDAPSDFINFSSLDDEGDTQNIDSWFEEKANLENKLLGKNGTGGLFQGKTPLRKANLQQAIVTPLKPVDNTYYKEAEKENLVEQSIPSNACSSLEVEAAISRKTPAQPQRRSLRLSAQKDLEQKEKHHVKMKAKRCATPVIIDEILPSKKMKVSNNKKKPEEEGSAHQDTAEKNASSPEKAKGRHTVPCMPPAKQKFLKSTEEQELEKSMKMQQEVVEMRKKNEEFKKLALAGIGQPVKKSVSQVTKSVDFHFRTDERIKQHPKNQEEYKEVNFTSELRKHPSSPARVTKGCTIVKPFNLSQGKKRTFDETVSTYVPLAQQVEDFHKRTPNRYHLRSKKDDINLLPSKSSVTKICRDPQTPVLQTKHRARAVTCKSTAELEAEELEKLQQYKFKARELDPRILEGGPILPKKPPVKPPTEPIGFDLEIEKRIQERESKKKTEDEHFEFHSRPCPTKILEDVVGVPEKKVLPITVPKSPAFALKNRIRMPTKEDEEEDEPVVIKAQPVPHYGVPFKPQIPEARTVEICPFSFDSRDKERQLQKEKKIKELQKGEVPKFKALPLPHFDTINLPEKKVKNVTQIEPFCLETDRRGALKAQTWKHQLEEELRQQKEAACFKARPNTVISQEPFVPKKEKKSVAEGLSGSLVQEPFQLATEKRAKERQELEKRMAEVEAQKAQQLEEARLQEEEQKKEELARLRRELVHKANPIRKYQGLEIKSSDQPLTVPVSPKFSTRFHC

[3] = molecular target: RAC-alpha serine/threonine-protein kinase (Homo sapiens, UniProt P31749); test: Inhibition of PKBalpha by HTRF assay; in short: as §1
RAC-alpha serine/threonine-protein kinase, sequence (P31749 whole entry): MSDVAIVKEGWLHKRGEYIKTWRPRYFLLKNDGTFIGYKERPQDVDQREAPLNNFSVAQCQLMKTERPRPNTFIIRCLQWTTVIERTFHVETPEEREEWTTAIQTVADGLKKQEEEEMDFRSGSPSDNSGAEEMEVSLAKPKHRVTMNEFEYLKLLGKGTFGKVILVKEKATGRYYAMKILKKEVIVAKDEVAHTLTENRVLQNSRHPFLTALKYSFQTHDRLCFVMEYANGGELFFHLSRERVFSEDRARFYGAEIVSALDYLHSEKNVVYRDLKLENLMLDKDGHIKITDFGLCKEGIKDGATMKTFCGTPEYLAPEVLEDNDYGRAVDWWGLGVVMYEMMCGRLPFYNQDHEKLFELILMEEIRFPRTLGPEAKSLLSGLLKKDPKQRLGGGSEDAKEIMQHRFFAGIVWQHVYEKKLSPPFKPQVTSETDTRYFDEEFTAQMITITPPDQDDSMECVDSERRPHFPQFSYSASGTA

[4] = molecular target: Mast/stem cell growth factor receptor Kit (Homo sapiens, UniProt P10721); test: Inhibition of c-Kit by HTRF assay; in short: as §1
[5] = molecular target: Vascular endothelial growth factor receptor 2 (Homo sapiens, UniProt P35968); test: Inhibition of KDR by HTRF assay; in short: as §1
[6] = molecular target: Macrophage colony-stimulating factor 1 receptor (Homo sapiens, UniProt P07333); test: Inhibition of c-Fms by HTRF assay; in short: as §1
[7] = molecular target: Ribosomal protein S6 kinase beta-1 (Homo sapiens, UniProt P23443); test: Inhibition of p70s6k by HTRF assay; in short: as §1
Ribosomal protein S6 kinase beta-1, sequence (P23443 whole entry): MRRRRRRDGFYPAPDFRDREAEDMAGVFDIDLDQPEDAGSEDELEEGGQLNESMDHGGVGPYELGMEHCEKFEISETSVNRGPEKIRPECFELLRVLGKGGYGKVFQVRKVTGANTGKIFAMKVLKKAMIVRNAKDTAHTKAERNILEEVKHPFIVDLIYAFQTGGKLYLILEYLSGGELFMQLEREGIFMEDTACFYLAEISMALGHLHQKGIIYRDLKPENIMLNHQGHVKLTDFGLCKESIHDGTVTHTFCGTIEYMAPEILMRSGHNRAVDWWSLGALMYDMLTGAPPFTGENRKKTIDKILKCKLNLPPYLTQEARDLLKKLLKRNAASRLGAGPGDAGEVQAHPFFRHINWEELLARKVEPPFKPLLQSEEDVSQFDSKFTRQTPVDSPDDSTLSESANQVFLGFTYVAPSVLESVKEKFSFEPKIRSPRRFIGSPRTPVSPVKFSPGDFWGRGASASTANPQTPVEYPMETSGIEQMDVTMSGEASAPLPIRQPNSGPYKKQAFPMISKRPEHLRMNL

[8] = molecular target: Insulin-like growth factor 1 receptor (Homo sapiens, UniProt P08069); test: Inhibition of IGFR1 by HTRF assay; in short: as §1
Insulin-like growth factor 1 receptor, sequence (P08069 31-736 limits assumed): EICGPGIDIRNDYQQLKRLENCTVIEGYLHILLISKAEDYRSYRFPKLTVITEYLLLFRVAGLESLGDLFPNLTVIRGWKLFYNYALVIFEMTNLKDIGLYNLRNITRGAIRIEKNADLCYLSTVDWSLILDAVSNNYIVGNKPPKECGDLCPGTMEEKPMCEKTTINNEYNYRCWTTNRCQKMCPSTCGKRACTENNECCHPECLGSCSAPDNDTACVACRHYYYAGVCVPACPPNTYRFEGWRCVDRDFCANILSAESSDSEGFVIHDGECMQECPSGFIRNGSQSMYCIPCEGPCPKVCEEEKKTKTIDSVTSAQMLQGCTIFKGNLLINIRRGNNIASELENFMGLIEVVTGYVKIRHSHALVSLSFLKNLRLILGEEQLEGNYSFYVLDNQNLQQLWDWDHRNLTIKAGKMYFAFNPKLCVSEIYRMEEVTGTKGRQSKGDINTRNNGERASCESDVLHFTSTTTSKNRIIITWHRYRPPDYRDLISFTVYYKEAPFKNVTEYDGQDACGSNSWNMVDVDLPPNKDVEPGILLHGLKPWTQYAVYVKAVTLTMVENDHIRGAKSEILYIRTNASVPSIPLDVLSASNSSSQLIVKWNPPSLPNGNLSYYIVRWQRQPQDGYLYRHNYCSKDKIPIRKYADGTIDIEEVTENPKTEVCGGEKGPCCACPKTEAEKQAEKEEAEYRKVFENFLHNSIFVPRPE
Insulin-like growth factor 1 receptor, sequence (P08069 741-1367 limits assumed): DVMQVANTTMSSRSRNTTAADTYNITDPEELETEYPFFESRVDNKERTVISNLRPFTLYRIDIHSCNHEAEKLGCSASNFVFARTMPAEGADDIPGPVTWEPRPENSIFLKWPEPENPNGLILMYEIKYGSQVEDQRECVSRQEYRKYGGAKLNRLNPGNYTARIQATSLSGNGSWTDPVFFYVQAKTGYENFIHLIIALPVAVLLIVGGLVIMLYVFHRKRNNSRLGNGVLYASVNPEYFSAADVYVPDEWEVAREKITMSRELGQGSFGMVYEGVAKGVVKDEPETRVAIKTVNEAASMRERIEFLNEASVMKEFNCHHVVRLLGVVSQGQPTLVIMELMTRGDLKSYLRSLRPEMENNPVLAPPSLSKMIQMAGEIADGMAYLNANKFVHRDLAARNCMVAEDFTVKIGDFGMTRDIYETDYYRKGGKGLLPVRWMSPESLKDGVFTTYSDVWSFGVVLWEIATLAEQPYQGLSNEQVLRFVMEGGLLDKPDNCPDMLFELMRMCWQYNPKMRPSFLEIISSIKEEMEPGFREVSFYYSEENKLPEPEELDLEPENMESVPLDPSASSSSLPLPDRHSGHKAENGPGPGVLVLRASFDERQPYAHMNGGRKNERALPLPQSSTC

[9] = Drug level in human COLO205 cells xenografted in CD1 mouse plasma at 50 mg/kg, po after 24 hrs; assay type: ADME, organism-based, COLO 205; design: dose 50 mg/kg, route oral
In short: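 COLO 205 xenograft-bearing mice received a single 50 mg/kg oral dose (N = 12 per group). Plasma was sampled at 3, 6 and 24 h (N = 4 per time point) and analyzed for drug concentration. Results are reported as mean ± SD.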

[10] = Aqueous equilibrium solubility of the compound in 0.01N HCL; assay type: physicochemical
[11] = Protein binding in mouse plasma at 10 uM by ultrafiltration; assay type: ADME, cell-free; conditions: read-out: PPB
Aurora kinase B [12] = molecular target: T2, Aurora kinase B (Homo sapiens, UniProt Q96GD4); test: Inhibition of aurora B autophosphorylation in human HeLa cells at 0.313 uM after 3 hrs by Western blotting
T2 sequence (Q96GD4 whole entry): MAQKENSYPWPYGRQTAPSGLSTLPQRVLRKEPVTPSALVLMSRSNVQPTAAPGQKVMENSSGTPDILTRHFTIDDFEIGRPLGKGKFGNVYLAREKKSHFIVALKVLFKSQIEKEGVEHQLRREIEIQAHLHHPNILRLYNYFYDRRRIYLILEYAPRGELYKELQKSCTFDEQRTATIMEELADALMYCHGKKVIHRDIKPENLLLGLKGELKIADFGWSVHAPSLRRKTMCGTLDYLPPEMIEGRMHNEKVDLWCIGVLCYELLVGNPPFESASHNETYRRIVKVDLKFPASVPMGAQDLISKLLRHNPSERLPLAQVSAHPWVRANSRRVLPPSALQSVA

[13] = molecular target: Tyrosine-protein kinase BTK (Homo sapiens, UniProt Q06187); test: Inhibition of BTK by HTRF assay
Tyrosine-protein kinase BTK, sequence (Q06187 whole entry): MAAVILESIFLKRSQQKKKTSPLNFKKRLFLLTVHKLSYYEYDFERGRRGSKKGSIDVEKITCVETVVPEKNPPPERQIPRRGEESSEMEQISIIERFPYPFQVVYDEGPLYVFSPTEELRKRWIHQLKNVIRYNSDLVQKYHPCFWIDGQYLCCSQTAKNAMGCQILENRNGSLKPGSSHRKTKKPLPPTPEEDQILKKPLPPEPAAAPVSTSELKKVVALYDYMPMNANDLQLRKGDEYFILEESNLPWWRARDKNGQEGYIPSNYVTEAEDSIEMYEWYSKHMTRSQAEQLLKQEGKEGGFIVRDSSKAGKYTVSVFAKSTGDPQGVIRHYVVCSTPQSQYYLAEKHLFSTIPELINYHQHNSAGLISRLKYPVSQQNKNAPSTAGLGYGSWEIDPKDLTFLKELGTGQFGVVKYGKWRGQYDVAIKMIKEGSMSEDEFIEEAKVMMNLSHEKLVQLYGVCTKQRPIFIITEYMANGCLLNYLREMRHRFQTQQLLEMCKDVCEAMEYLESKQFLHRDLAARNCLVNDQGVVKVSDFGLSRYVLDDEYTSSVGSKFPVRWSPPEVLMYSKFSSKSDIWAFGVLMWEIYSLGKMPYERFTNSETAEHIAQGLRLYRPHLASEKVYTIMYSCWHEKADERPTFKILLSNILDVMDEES

[14] = molecular target: Ribosomal protein S6 kinase alpha-5 (Homo sapiens, UniProt O75582); test: Inhibition of MSK1 by HTRF assay; in short: as §1
Ribosomal protein S6 kinase alpha-5, sequence (O75582 whole entry): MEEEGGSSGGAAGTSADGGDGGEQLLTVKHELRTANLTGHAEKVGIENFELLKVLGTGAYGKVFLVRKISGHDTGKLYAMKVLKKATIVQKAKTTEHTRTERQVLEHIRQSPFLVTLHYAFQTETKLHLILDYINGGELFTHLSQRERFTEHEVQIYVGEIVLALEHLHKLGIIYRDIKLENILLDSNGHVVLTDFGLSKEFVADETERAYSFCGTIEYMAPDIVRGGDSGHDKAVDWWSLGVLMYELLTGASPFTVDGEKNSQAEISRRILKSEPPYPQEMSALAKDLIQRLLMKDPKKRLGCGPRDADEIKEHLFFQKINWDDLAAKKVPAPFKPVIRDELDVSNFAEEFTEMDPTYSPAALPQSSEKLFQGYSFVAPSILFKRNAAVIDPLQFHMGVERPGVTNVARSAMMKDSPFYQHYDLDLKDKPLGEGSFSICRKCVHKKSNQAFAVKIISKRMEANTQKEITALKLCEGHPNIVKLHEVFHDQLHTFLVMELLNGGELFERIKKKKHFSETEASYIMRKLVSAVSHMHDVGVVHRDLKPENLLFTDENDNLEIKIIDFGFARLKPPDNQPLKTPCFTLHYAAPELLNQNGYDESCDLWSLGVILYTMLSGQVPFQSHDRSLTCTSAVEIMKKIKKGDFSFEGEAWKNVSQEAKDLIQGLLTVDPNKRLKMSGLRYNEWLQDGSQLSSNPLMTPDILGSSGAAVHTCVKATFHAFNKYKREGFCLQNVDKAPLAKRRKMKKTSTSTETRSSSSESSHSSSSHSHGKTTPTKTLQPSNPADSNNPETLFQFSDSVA

HeLa = test: Induction of morphological changes in human HeLa cells at […] after 48 hrs using DAPI staining by microscopic analysis
Mus musculus = test: Inhibition of aurora B in human COLO205 cells xenografted in CD1 mouse assessed as reduction of phosphorylated histone H3 level at 50 mg/kg, po after 3 to 6 hrs by immunofluorescence-based flow cytometry; assay type: functional; conditions: CD1, COLO 205
In short: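 Mice carried established COLO 205 xenografts of about 300 mm3 and received a single oral dose of vehicle or 50 mg/kg (N = 12 per group). Tumors were harvested at 3, 6 and 24 h (N = 4 per time point). p-Histone H3 was measured by immunofluorescence-based flow cytometry as the percentage of positive cells in G2/M. Groups were compared with ANOVA and Scheffe's post hoc test against vehicle.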

Aurora kinase B [15] = molecular target: T2, Aurora kinase B; test: Inhibition of aurora B in human HeLa cells assessed as reduction of histone H3 phosphorylation at Ser10 at 0.313 uM after 24 hrs by flow cytometry
[16] = molecular target: Cyclin-dependent kinase 1 (Homo sapiens, UniProt P06493); test: Inhibition of CDK1 by HTRF assay; in short: as §1
Cyclin-dependent kinase 1, sequence (P06493 whole entry): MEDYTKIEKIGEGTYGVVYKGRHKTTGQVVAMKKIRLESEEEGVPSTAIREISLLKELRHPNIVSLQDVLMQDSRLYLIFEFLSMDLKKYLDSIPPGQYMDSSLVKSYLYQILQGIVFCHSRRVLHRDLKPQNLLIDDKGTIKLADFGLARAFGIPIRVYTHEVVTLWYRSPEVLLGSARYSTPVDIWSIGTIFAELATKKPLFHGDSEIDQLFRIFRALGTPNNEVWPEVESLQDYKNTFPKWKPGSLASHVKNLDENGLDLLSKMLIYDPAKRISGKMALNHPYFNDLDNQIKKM

[17] = Clearance in Sprague-Dawley rat at 0.5 mg/kg, iv and 2 mg/kg, po; assay type: ADME, organism-based; conditions: in vivo
[18] = Intrinsic clearance in rat liver microsomes at 1 uM after up to 40 mins; assay type: ADME, Microsome
[19] = Volume of distribution at steady state in Sprague-Dawley rat at 0.5 mg/kg, iv and 2 mg/kg, po; assay type: ADME, organism-based; conditions: in vivo, read-out: Vdss
[20] = Oral bioavailability in Sprague-Dawley rat at 2 mg/kg; assay type: ADME, organism-based; conditions: in vivo
[21] = molecular target: Cyclin-dependent kinase 2 (Homo sapiens, UniProt P24941); test: Inhibition of CDK2 by HTRF assay; in short: as §1
[22] = molecular target: Tyrosine-protein kinase ABL1 (Homo sapiens, UniProt P00519, T315I); test: Inhibition of Abl T315I mutant by HTRF assay; in short: as §1

IC50 [1]: 0.503 µM | IC50 (Angiopoietin-1 receptor): 0.63 µM | IC50 [2]: 0.586 µM | IC50 [3]: > 8 µM | IC50 [4]: 1.35 µM | IC50 [5]: 3.27 µM | IC50 [6]: 1.58 µM | IC50 [7]: > 8 µM | IC50 [8]: > 8 µM
Structure (SMILES): CNc1nccc(-c2cccnc2Oc2ccc(NC(=O)c3cccc(C(F)(F)F)c3)cc2C)n1

concentration at 24 h [9]: 2460 ng/mL | solubility thermodynamic [10]: > 200 µg/mL | fraction unbound at 10 µM [11]: < 0.001 | IC50 [2]: 0.041 µM | Activity (Aurora kinase B [12]): Active | IC50 [3]: > 25 µM | IC50 [13]: > 25 µM | IC50 [14]: > 25 µM | IC50 [7]: > 25 µM | IC50 [8]: > 25 µM | Activity (Aurora kinase B [15]): Active
Structure (SMILES): CNc1nccc(-c2cccnc2Oc2ccc(Nc3nnc(-c4ccc(F)cc4)c4ccccc34)cc2)n1
Activity (HeLa): Active | inhibition in vivo at 50 mg/kg (Mus musculus): ≥ 96%

IC50 [16]: > 1 µM | solubility thermodynamic [10]: 5 µg/mL (≈ 10.2 µM) | clearance [17]: 60 mL/min/kg | IC50 [2]: 0.016 µM | microsomal CLint at 1 µM [18]: 663 µL/min/mg | Vd [19]: 4.8 L/kg | IC50 [3]: > 1 µM | bioavailability [20]: < 1% | IC50 [21]: > 1 µM | IC50 [13]: > 1 µM | IC50 [22]: > 1 µM | IC50 [7]: > 1 µM | IC50 [8]: > 1 µM
Structure (SMILES): CNc1nccc(-c2cccnc2Oc2ccc(NC(=O)c3ccccc3Nc3ccccc3)cc2)n1
